Test results taken from ChEMBL document CHEMBL1128665, “Design, synthesis, and structure-activity relationship of novel dinucleotide analogs as agents against herpes and human immunodeficiency viruses” (J Med Chem, 1995).
Converted amounts (≈) assume the structure as drawn.

Legend:
MT4 [1] = test: Concentration required to reduce the number of viable uninfected cells by 50%; type: functional, cell-based; settings: Homo sapiens
Procedure, shortened: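 Uninfected MT4 cells were used for the toxicity arm of the anti-HIV-1 cell-protection assay. The value is the concentration reducing the number of viable uninfected cells by 50%. […]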

MT4 [2] = test: Inhibitory Effect against HIV-1 (IIIB) in MT4 cells; Not active up to 128 ug/mL.; settings: Homo sapiens
MT4 [3] = test: Inhibitory Effect against HIV-1 (IIIB) in MT4 cells; settings: Homo sapiens
[4] = Solubility was determined with phosphate buffer (0.10M, 5 mL).; type: physicochemical; settings: read-out: Solubility in water
Procedure, shortened: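 Solid compound (70 mg) was agitated in 0.10 M phosphate buffer (5.0 mL) for 20 h. Undissolved solid was filtered off on sintered glass, and the dissolved concentration was determined by UV absorbance.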

HeLa [5] = test: Inhibition of cytopathogenicity of Varicella-Zoster virus(VZV)(YS) in Hela cell culture.; type: functional, cell-based; settings: Homo sapiens
HeLa [6] = test: Concentration required to cause microscopically visible change or disruption in about 50% of Hela cell sheet.; type: functional, cell-based; settings: Homo sapiens
Procedure, shortened: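 Uninfected HeLa cell sheets were exposed to a range of compound concentrations and checked microscopically for morphological change. The value is the concentration causing visible change or disruption in about 50% of the cell sheet.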

HeLa [7] = test: Inhibition of cytopathogenicity of herpes simplex type 1 virus (HSV-1)(KOS) in Hela cell culture.; type: functional, cell-based; settings: Homo sapiens
HeLa [8] = test: Inhibition of cytopathogenicity of herpes simplex type 2 virus([…] in Hela cell culture; type: functional, cell-based; settings: Homo sapiens
HeLa [9] = test: Inhibition of cytopathogenicity of herpes simplex type 2 virus([…] in Hela cell culture; Not active up to 128 ug/mL.; type: functional, cell-based, Homo sapiens
HeLa [10] = test: Inhibition of cytopathogenicity of Varicella-Zoster virus(VZV)(YS) in Hela cell culture; Not active up to 128 ug/mL.; type: functional, cell-based, Homo sapiens

| Structure (SMILES) | solubility [4] | IC50 (HeLa [6]; read-out: IC50) | IC50 (HeLa [7]; read-out: IC50) | IC50 (HeLa [8]) | IC50 (MT4 [1]) | IC50 (MT4 [3]) | also measured |
| --- | --- | --- | --- | --- | --- | --- | --- |
| Cc1cn([C@H]2C=C[C@@H](CP(=O)(O)O)O2)c(=O)[nH]c1=O |  |  |  |  | 196 µg/mL (≈ 679 µM) |  | IC50 (MT4 [2]): Not Active |
| Nc1ncnc2c1ncn2COCCP(=O)(O)O.Nc1ncnc2c1ncn2[C@@H]1O[C@H](CO)[C@@H](O)[C@@H]1O |  | 168 µg/mL | 0.67 µg/mL | 1.25 µg/mL |  |  | IC50 (HeLa [5]): 2.86 µg/mL |
| Cc1cn([C@H]2C[C@H](C#N)[C@@H](CP(=O)(O)O)O2)c(=O)[nH]c1=O |  |  |  |  | 69.9 µg/mL (≈ 222 µM) |  | IC50 (MT4 [2]): Not Active |
| Cc1cn([C@H]2C[C@H](N=[N+]=[N-])[C@@H](CP(=O)(O)O)O2)c(N)nc1=O |  |  |  |  | 58.6 µg/mL (≈ 178 µM) |  | IC50 (MT4 [2]): Not Active |
| Cc1cn([C@H]2CC[C@@H](CP(=O)(O)O)O2)c(=O)[nH]c1=O |  |  |  |  | 128 µg/mL (≈ 443 µM) | 23.5 µg/mL (≈ 81 µM) |  |
| Cc1cn([C@H]2C[C@H](N=[N+]=[N-])[C@@H](CO)O2)c(=O)[nH]c1=O [ZIDOVUDINE] |  |  |  |  | 57.3 µg/mL (≈ 214 µM) | 0.02 µg/mL (≈ 0.0748 µM) |  |
| Nc1ncnc2c1ncn2COCCP(=O)(O)O[C@H]1[C@H](O)[C@H](n2cnc3c(N)ncnc32)O[C@@H]1CO | 2460 µg/mL (≈ 4710 µM) |  | 8.97 µg/mL (≈ 17.2 µM) | 16.3 µg/mL (≈ 31.2 µM) |  |  | IC50 (HeLa [10]): Not Active; IC50 (HeLa [6]): 346 µg/mL (≈ 662 µM) |
| Nc1nc2c(ncn2COCCO)c(=O)[nH]1 [ACYCLOVIR] |  | 250 µg/mL (≈ 1110 µM) | 0.1 µg/mL (≈ 0.444 µM) | 0.23 µg/mL (≈ 1.02 µM) |  |  |  |
| COC(=O)[C@H](C)NP(=O)(C[C@H]1O[C@@H](n2cc(C)c(=O)[nH]c2=O)C[C@@H]1N=[N+]=[N-])O[C@H]1C[C@H](n2cc(C)c(=O)[nH]c2=O)O[C@@H]1CO (some centres undefined) | 9130 µg/mL (≈ 14300 µM) |  |  |  | 200 µg/mL (≈ 312 µM) | 0.61 µg/mL (≈ 0.952 µM) |  |
| CCOP(=O)(O)CCOCn1cnc2c(N)ncnc21.N |  | 176 µg/mL | 11.3 µg/mL | 13.8 µg/mL |  |  | IC50 (HeLa [5]): 25 µg/mL |

Further lines, with some results ahead:

| solubility [4] | IC50 (HeLa [6]; read-out: IC50) | IC50 (HeLa [7]; read-out: IC50) | IC50 (HeLa [8]) | Structure (SMILES) | IC50 (MT4 [1]) | IC50 (MT4 [3]) | also measured |
| --- | --- | --- | --- | --- | --- | --- | --- |
| 9200 µg/mL (≈ 14400 µM) |  |  |  | COC(=O)[C@@H](C)NP(=O)(C[C@H]1O[C@@H](n2cc(C)c(=O)[nH]c2=O)C[C@@H]1N=[N+]=[N-])O[C@H]1C[C@H](n2cc(C)c(=O)[nH]c2=O)O[C@@H]1CO (some centres undefined) | 458 µg/mL (≈ 714 µM) | 0.76 µg/mL (≈ 1.19 µM) |  |
| 13600 µg/mL (≈ 49900 µM) | 215 µg/mL (≈ 787 µM) | 3.98 µg/mL (≈ 14.6 µM) | 5.86 µg/mL (≈ 21.5 µM) | Nc1ncnc2c1ncn2COCCP(=O)(O)O |  |  | IC50 (HeLa [5]): 16 µg/mL (≈ 58.6 µM) |
| 11200 µg/mL (≈ 33700 µM) |  |  |  | Cc1cn([C@H]2C[C@H](N=[N+]=[N-])[C@@H](CP(=O)(O)O)O2)c(=O)[nH]c1=O | 115 µg/mL (≈ 346 µM) | 7.68 µg/mL (≈ 23.2 µM) |  |
| 400 µg/mL (≈ 1500 µM) |  |  |  | Nc1ncnc2c1ncn2[C@@H]1O[C@H](CO)[C@@H](O)[C@H]1O [ADENOSINE] |  |  | IC50 (HeLa [9]): Not Active; IC50 (HeLa [10]): Not Active; IC50 (HeLa [6]): 98.8 µg/mL (≈ 370 µM); IC50 (HeLa [7]): 10.8 µg/mL (≈ 40.4 µM) |
| 12300 µg/mL (≈ 39800 µM) |  |  |  | Cc1cn([C@H]2C[C@H](F)[C@@H](CP(=O)(O)O)O2)c(=O)[nH]c1=O | 98.7 µg/mL (≈ 320 µM) | 11.8 µg/mL (≈ 38.3 µM) |  |
| 8250 µg/mL (≈ 13600 µM) | 215 µg/mL (≈ 355 µM) | 0.38 µg/mL (≈ 0.625 µM) | 0.88 µg/mL (≈ 1.45 µM) | COC(=O)C(C)NP(=O)(CCOCn1cnc2c(N)ncnc21)O[C@H]1[C@H](O)[C@H](n2cnc3c(N)ncnc32)O[C@@H]1CO (some centres undefined) |  |  | IC50 (HeLa [5]): 4.82 µg/mL (≈ 7.93 µM) |
| 8790 µg/mL (≈ 14200 µM) |  |  |  | COC(=O)[C@H](C)NP(=O)(C[C@H]1O[C@@H](n2cc(C)c(=O)[nH]c2=O)C[C@@H]1F)O[C@H]1C[C@H](n2cc(C)c(=O)[nH]c2=O)O[C@@H]1CO (some centres undefined) | 180 µg/mL (≈ 292 µM) | 0.34 µg/mL (≈ 0.551 µM) |  |
| 3980 µg/mL (≈ 7480 µM) |  |  |  | Cc1cn([C@H]2C[C@H](OP(=O)(O)C[C@H]3O[C@@H](n4cc(C)c(=O)[nH]c4=O)C[C@@H]3F)[C@@H](CO)O2)c(=O)[nH]c1=O | 79 µg/mL (≈ 148 µM) | 3.04 µg/mL (≈ 5.71 µM) |  |
|  | 235 µg/mL | 0.15 µg/mL | 0.38 µg/mL | Nc1ncnc2c1ncn2COCCO.Nc1ncnc2c1ncn2COCCP(=O)(O)O |  |  | IC50 (HeLa [5]): 0.18 µg/mL |
| 1950 µg/mL (≈ 9320 µM) | 266 µg/mL (≈ 1270 µM) | 4.43 µg/mL (≈ 21.2 µM) | 8.26 µg/mL (≈ 39.5 µM) | Nc1ncnc2c1ncn2COCCO |  |  | IC50 (HeLa [5]): 6.5 µg/mL (≈ 31.1 µM) |
| 8920 µg/mL (≈ 14400 µM) |  |  |  | COC(=O)[C@@H](C)NP(=O)(C[C@H]1O[C@@H](n2cc(C)c(=O)[nH]c2=O)C[C@@H]1F)O[C@H]1C[C@H](n2cc(C)c(=O)[nH]c2=O)O[C@@H]1CO (some centres undefined) | 462 µg/mL (≈ 748 µM) | 0.5 µg/mL (≈ 0.81 µM) |  |
| 3240 µg/mL (≈ 5830 µM) |  |  |  | Cc1cn([C@H]2C[C@H](N=[N+]=[N-])[C@@H](CP(=O)(O)O[C@H]3C[C@H](n4cc(C)c(=O)[nH]c4=O)O[C@@H]3CO)O2)c(=O)[nH]c1=O | 99.5 µg/mL (≈ 179 µM) | 1.92 µg/mL (≈ 3.46 µM) |  |
